Drawing on ChEMBL document CHEMBL3596136, “Design, synthesis and biological evaluation of paralleled Aza resveratrol-chalcone compounds as potential anti-inflammatory agents for the treatment of acute lung injury” (Bioorg Med Chem Lett, 2015), this text covers inhibition, Activity and IC50 for 20 compounds.

Data set [1] has as its system RAW264.7. Kind of data set: Anti-inflammatory activity in mouse RAW264.7 cells assessed as inhibition of LPS-induced IL6 production at 10 mM pre-incubated for 10 mins before LPS stimulation for 24 hrs by ELISA method. In kind it is functional, cell-based. Particulars: in the assay text read “pre-incubated for 30 mins” for “pre-incubated for 10 mins”. Summed up:
(§1)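 RAW 264.7 macrophages pretreated with compound for 30 min, then stimulated with LPS for 24 h. TNF-α and IL-6 in culture medium measured by ELISA and normalized to total protein. Expressed as percent of LPS group; mean ± SEM of 3 independent experiments.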

For data set [2], the system named is RAW264.7. Kind of data set: Anti-inflammatory activity in mouse RAW264.7 cells assessed as inhibition of LPS-induced TNFalpha production at 10 mM pre-incubated for 10 mins before LPS stimulation for 24 hrs by ELISA method. Particulars: in the assay text read “pre-incubated for 30 mins” for “pre-incubated for 10 mins”. In kind it is functional, cell-based. In outline:
as §1

Data set [3] concerns Mus musculus. Kind of data set: Anti-inflammatory activity in C57BL/6 mouse model of LPS-induced acute lung injury assessed as reduction in serum TNFalpha level at 20 mg/kg for 1 week dosed before LPS instillation for 6 hrs. The format is functional, organism-based. In outline:
(§2)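 LPS-induced ALI in mice. Pretreatment at 20 mg/kg for one week, then intratracheal LPS (5 mg/kg). Animals killed 6 h later. BALF and serum collected and TNF-α measured in each.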

The subject of data set [4] is Mus musculus. Put plainly: Anti-inflammatory activity in C57BL/6 mouse model of LPS-induced acute lung injury assessed as reduction in lung CD68-stained macrophages level at 20 mg/kg for 1 week dosed before LPS instillation for 6 hrs by immunohistochemistry method. The format is functional, organism-based. Summed up:
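Lung sections from mice killed 6 h after intratracheal LPS, with or without pretreatment. Macrophages detected by immunohistochemistry for the marker CD68.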

The subject of data set [5] is RAW264.7. Kind of data set: Anti-inflammatory activity in mouse RAW264.7 cells assessed as inhibition of LPS-induced IL6 production pre-incubated for 10 mins before LPS stimulation for 24 hrs by ELISA method. The format is functional, cell-based. The conditions noted are these: in the assay text read “pre-incubated for 30 mins” for “pre-incubated for 10 mins”. In outline: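 RAW 264.7 macrophages pretreated for 30 min at 1, 2.5, 5 and 10 µM, then given LPS (0.5 µg/mL) for 24 h. IL-6 in medium measured by ELISA, normalized to total protein, and expressed as percent of LPS. Concentration-response used for IC50; 3 independent experiments.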

Data set [6] in a line: Toxicity against human HL7702 cells assessed as reduction in cell survival at 10 uM incubated for 24 hrs by MTT assay. The format is cell-based. The conditions noted are these: l02, 24 h. Summed up: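 HL-7702 normal hepatic cells treated at 10 µM for 24 h. Viability measured by MTT.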
In data set [7] the test system is Mus musculus. Kind of data set: Anti-inflammatory activity in C57BL/6 mouse model of LPS-induced acute lung injury assessed as reduction in lung wet/dryweight ratio at 20 mg/kg for 1 week dosed before LPS instillation for 6 hrs. In kind it is functional, organism-based. Summed up: (§3)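 ALI model in mice: one-week pretreatment at 20 mg/kg, then intratracheal LPS instillation (5 mg/kg). After 6 h, animals anaesthetized and killed. Lung wet/dry weight ratio determined. Total cell count and total protein concentration measured in bronchoalveolar lavage fluid.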

The subject of data set [8] is Mus musculus. Put plainly: Anti-inflammatory activity in C57BL/6 mouse model of LPS-induced acute lung injury assessed as reduction in protein level in bronchoalveolar lavage fluid at 20 mg/kg for 1 week dosed before LPS instillation for 6 hrs by BCA protein assay. The format is functional, organism-based. In outline: as §3
In data set [9] the test system is Mus musculus. Kind of data set: Anti-inflammatory activity in C57BL/6 mouse model of LPS-induced acute lung injury assessed as reduction in total cel count at 20 mg/kg for 1 week dosed before LPS instillation for 6 hrs. In kind it is functional, organism-based. Summed up:
as §3

In data set [10] the test system is Mus musculus. Put plainly: Anti-inflammatory activity in C57BL/6 mouse model of LPS-induced acute lung injury assessed as reduction in TNFalpha level in bronchoalveolar lavage fluid at 20 mg/kg for 1 week dosed before LPS instillation for 6 hrs. In kind it is functional, organism-based. In outline:
as §2

The species entered for data set [11] is Mus musculus. Kind of data set: Anti-inflammatory activity in C57BL/6 mouse model of LPS-induced acute lung injury assessed as reduction in lung airspace inflammation […] by hematoxylin and eosin staining method. The format is functional, organism-based. Summed up:
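Lung tissue taken 6 h after tracheal LPS instillation (5 mg/kg) in mice given or not given treatment. Sections stained with hematoxylin and eosin and examined by light microscopy for inflammatory cell infiltration, interstitial edema and alveolar septal thickening.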

In data set [12] the test system is BEAS-2B. Kind of data set: Anti-inflammatory activity in human BEAS2B cells assessed as LPS-induced IL-1beta mRNA expression incubated for 6 hrs by RT-qPCR method. The format is functional, cell-based. Summed up:
(§4)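 Beas-2B cells exposed to LPS (1.0 µg/mL) for 6 h, with or without compound. IL-1β, IL-6, IL-33 and TNF-α mRNA quantified by RT-qPCR. Results expressed as percent of LPS control.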

Data set [13] relates to BEAS-2B. Put plainly: Anti-inflammatory activity in human BEAS2B cells assessed as LPS-induced IL6 mRNA expression incubated for 6 hrs by RT-qPCR method. The format is functional, cell-based. In outline:
as §4

In data set [14] the test system is BEAS-2B. Put plainly: Anti-inflammatory activity in human BEAS2B cells assessed as LPS-induced IL33 mRNA expression incubated for 6 hrs by RT-qPCR method. In kind it is functional, cell-based. Summed up:
as §4

Data set [15] deals with BEAS-2B. Kind of data set: Anti-inflammatory activity in human BEAS2B cells assessed as LPS-induced TNFalpha mRNA expression incubated for 6 hrs by RT-qPCR method. The format is functional, cell-based. In outline: as §4
The subject of data set [16] is RAW264.7. Put plainly: Anti-inflammatory activity in mouse RAW264.7 cells assessed as inhibition of LPS-induced IL6 production pre-incubated for 30 mins before LPS stimulation for 24 hrs by ELISA method.

pIC50: −log10 of the molar value. Activity calls are given as the source filed them. The rule behind the calls is not given here.

For the compound `Oc1ccc(/C=C/c2cc(O)cc(O)c2)cc1`, the inhibition entry with RAW264.7 [1], in the data set on RAW264.7 [2], with Mus musculus [3] and in the data set with Mus musculus [4] was “Active” each time.

On to `CCN(CC)c1ccc(/C=N/c2cc(C(=O)/C=C/c3cc(OC)c(OC)c(OC)c3)ccc2OC)c(O)c1`, for which the inhibition entry with RAW264.7 [1] was “Active”.

On to `COc1ccccc1/C=C/C(=O)c1ccc(OC)c(/N=C/c2cccc(OC)c2O)c1`, for which the inhibition entry with RAW264.7 [1] and in the data set on RAW264.7 [2] was “Active” each time.

As to `COc1ccc(C(=O)/C=C/c2cc(OC)c(OC)c(OC)c2)cc1/N=C/c1cc2c(cc1Br)OCO2`, the inhibition result with RAW264.7 [1] was “Active”.

`COc1ccc(C(=O)/C=C/c2ccccc2Br)cc1/N=C/c1cccc(OC)c1O`: the inhibition result in the data set with RAW264.7 [1] and in the data set on RAW264.7 [2] was “Active” in each case.

Turning to `COc1ccc(C(=O)/C=C/c2cc(OC)c(OC)c(OC)c2)cc1/N=C/c1cccc(O)c1O`, the inhibition result in the data set with RAW264.7 [1], in the data set on RAW264.7 [2], in the data set on Mus musculus [7], in the data set with Mus musculus [8], in the data set on Mus musculus [9] and in the data set on Mus musculus [10] was “Active” throughout. Moreover, the inhibition result in the data set filed under Mus musculus [11], in the data set with Mus musculus [3], in the data set with Mus musculus [4], in the data set with BEAS-2B [12], in the data set on BEAS-2B [13] and in the data set with BEAS-2B [14] was “Active” in each case. In the data set on BEAS-2B [15], the inhibition result was “Active”. Besides, in the data set with RAW264.7 [5], the inhibition result is “Dose-dependent effect”. Further, the Activity entry in data set [6] was “Non-toxic”. The IC50 with RAW264.7 [16] is 1.8 µM.

`COc1ccc(C(=O)/C=C/c2cc(OC)c(OC)c(OC)c2)cc1/N=C/c1ccc(Cl)cc1Cl`: the inhibition result in the data set on RAW264.7 [1] is “Active”.

With `COc1ccc(C(=O)/C=C/c2cc(OC)c(OC)c(OC)c2)cc1/N=C/c1cccc(OC)c1O`, in the data set on RAW264.7 [1], the inhibition result was “Active”. The inhibition entry in the data set with RAW264.7 [2] was “Active”. For the same compound, in the data set on RAW264.7 [5], the pIC50 is 5.55 and the inhibition result was “Dose-dependent effect”. Moreover, the Activity entry in data set [6] is listed as “Non-toxic”.

Turning to `COc1ccc(C(=O)/C=C/c2cc(OC)c(OC)c(OC)c2)cc1/N=C/c1ccc(O)cc1O`, in the data set with RAW264.7 [1], the inhibition entry is “Active”.

As for `COc1ccc(C(=O)/C=C/c2cc(OC)c(OC)c(OC)c2)cc1/N=C/c1ccccc1Br`, the inhibition result with RAW264.7 [1] and in the data set on RAW264.7 [2] was “Active” each time. The inhibition entry in the data set on RAW264.7 [5] was “Dose-dependent effect”. The Activity entry in [6] is “Non-toxic”. Besides, in the data set with RAW264.7 [16], the IC50 is 4.8 µM.

For the compound `COc1ccc(C(=O)/C=C/c2ccccc2C(F)(F)F)cc1/N=C/c1cccc(OC)c1O`, the inhibition result in the data set with RAW264.7 [1] and with RAW264.7 [2] was “Active” each time.

Consider `COc1cc(OC)c(/C=C/C(=O)c2ccc(OC)c(/N=C/c3cccc(OC)c3O)c2)c(OC)c1`, for which the inhibition result in the data set on RAW264.7 [1] is “Active”.

As to `COc1ccc(Br)c(/C=N/c2cc(C(=O)/C=C/c3cc(OC)c(OC)c(OC)c3)ccc2OC)c1`, the inhibition entry with RAW264.7 [1] was “Active”.

Take `COc1ccc(C(=O)/C=C/c2ccc(Br)cc2)cc1/N=C/c1cccc(OC)c1O`: the inhibition entry in the data set on RAW264.7 [1] and in the data set on RAW264.7 [2] was “Active” each time.

Consider `COc1ccc(C(=O)/C=C/c2cc(OC)c(OC)c(OC)c2)cc1/N=C/c1ccccc1O`, for which the inhibition entry in the data set with RAW264.7 [1] was “Active”. Besides, the inhibition entry in the data set with RAW264.7 [5] is “Dose-dependent effect”. The Activity entry in data set [6] is listed as “Non-toxic”. Also, the IC50 with RAW264.7 [16] is 3.6 µM.

In the case of `COc1ccc(C(=O)/C=C/c2cccc(Br)c2)cc1/N=C/c1cccc(OC)c1O`, the inhibition result with RAW264.7 [1] and with RAW264.7 [2] was “Active” in each case.

In the case of `COc1ccc(C(=O)/C=C/c2ccc(OC)c(OC)c2)cc1/N=C/c1cccc(OC)c1O`, in the data set on RAW264.7 [1], the inhibition result was “Active”.

As for `COc1ccc(C(=O)/C=C/c2cc(OC)c(OC)c(OC)c2)cc1/N=C/c1ccc(O)c(Br)c1`, the inhibition entry with RAW264.7 [1] and in the data set on RAW264.7 [2] was “Active” each time. The inhibition result with RAW264.7 [5] is “Dose-dependent effect”. In data set [6], the Activity result is “Non-toxic”. Besides, the IC50 in the data set on RAW264.7 [16] amounted to 3.6 µM.

For `COc1ccc(C(=O)/C=C/c2ccc(C(F)(F)F)cc2)cc1/N=C/c1cccc(OC)c1O`, the inhibition entry with RAW264.7 [1] and in the data set on RAW264.7 [2] was “Active” each time.

Regarding `COc1ccc(C(=O)/C=C/c2ccc3ccccc3c2)cc1/N=C/c1cccc(OC)c1O`, in the data set on RAW264.7 [1], the inhibition entry is “Active”.
